Test results reported in ChEMBL document CHEMBL1944580, “Synthesis of novel sulfonamide-1,2,4-triazoles, 1,3,4-thiadiazoles and 1,3,4-oxadiazoles, as potential antibacterial and antifungal agents. Biological evaluation and conformational analysis studies” (2012).
In brackets after ≈: the same amount, converted by molar mass.

How the values were obtained:
[1] = system: Talaromyces funiculosus; experiment: Antifungal activity against Penicillium funiculosum ATCC 36839 treated for 72 hrs followed by sub-cultivated for 5 days by serial dilution method; type: functional
Summary of the method: (§1)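 MFC obtained after the 72 h, 28 °C malt-broth microdilution (spore inoculum about 1.0 × 10^5 per well, compounds from 1 mg/ml DMSO). 2 µl was serially subcultured into 100 µl broth per well and incubated a further 5 days at 28 °C. MFC is the lowest concentration with no visible growth, taken as 99.5% killing of the original inoculum.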

[2] = system: Aspergillus fumigatus; experiment: Antifungal activity against Aspergillus fumigatus human isolate after 72 hrs by serial dilution method; type: functional
Summary of the method: (§2)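 Modified microdilution MIC. Spores were washed from malt agar cultures with sterile 0.85% saline containing 0.1% Tween 80 and adjusted to about 1.0 × 10^5 per 100 µl well in malt broth. Compounds were dissolved in DMSO (1 mg/ml). Plates incubated 72 h at 28 °C. MIC is the lowest concentration with no visible growth under a binocular microscope. Bifonazole and ketoconazole were the references.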

[3] = system: Micrococcus flavus; experiment: Antibacterial activity against Micrococcus flavus ATCC 10240 after 24 hrs by micro dilution method; type: functional; conditions: ATCC 10240, 24 h
Summary of the method: (§3)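 Microdilution MIC in 96-well plates. Bacterial suspensions adjusted in sterile saline to 1.0 × 10^5 CFU/ml, giving 1.0 × 10^4 cfu per well in LB broth. Compounds tested at up to 1 mg/ml. Plates incubated 24 h. MIC taken as the lowest concentration with no visible growth under a binocular microscope. OD at 655 nm was also read against a blank and the positive control. Streptomycin and ampicillin were the positive controls.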

[4] = system: Aspergillus flavus; experiment: Antifungal activity against Aspergillus flavus ATCC 9643 treated for 72 hrs followed by sub-cultivated for 5 days by serial dilution method; type: functional; summary of the method: as §1
[5] = system: Talaromyces funiculosus; experiment: Antifungal activity against Penicillium funiculosum ATCC 36839 after 72 hrs by serial dilution method; type: functional; conditions: ATCC 36839, 72 h; summary of the method: as §2
[6] = system: Aspergillus fumigatus; experiment: Antifungal activity against Aspergillus fumigatus human isolate treated for 72 hrs followed by sub-cultivated for 5 days by serial dilution method; type: functional; summary of the method: as §1
[7] = system: Enterobacter cloacae; experiment: Antibacterial activity against Enterobacter cloacae human isolate after 24 hrs by micro dilution method; type: functional; summary of the method: as §3
[8] = system: Trichoderma viride; experiment: Antifungal activity against Trichoderma viride IAM 5061 treated for 72 hrs followed by sub-cultivated for 5 days by serial dilution method; type: functional; summary of the method: as §1
[9] = system: Pseudomonas aeruginosa; experiment: Antibacterial activity against Pseudomonas aeruginosa ATCC 27853 treated for 24 hrs followed by sub-cultivated for 72 hrs by micro dilution method; type: functional
Summary of the method: (§4)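 2 µl from each well was serially subcultured into 100 µl fresh broth per well and incubated a further 72 h. MBC is the lowest concentration with no visible growth, taken as 99.5% killing of the original inoculum. Streptomycin and ampicillin were the positive controls.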

[10] = system: Staphylococcus aureus; experiment: Antibacterial activity against Staphylococcus aureus ATCC 6538 after 24 hrs by micro dilution method; type: functional; conditions: ATCC 6538, 24 h; summary of the method: as §3
[11] = system: Escherichia coli; experiment: Antibacterial activity against Escherichia coli ATCC 35210 after 24 hrs by micro dilution method; type: functional; conditions: ATCC 35210, 24 h; summary of the method: as §3
[12] = system: Listeria monocytogenes; experiment: Antibacterial activity against Listeria monocytogenes NCTC 7973 treated for 24 hrs followed by sub-cultivated for 72 hrs by micro dilution method; type: functional; summary of the method: as §4
[13] = system: Staphylococcus aureus; experiment: Antibacterial activity against Staphylococcus aureus ATCC 6538 treated for 24 hrs followed by sub-cultivated for 72 hrs by micro dilution method; type: functional; summary of the method: as §4
[14] = system: Bacillus cereus; experiment: Antibacterial activity against Bacillus cereus clinical isolate treated for 24 hrs followed by sub-cultivated for 72 hrs by micro dilution method; type: functional; summary of the method: as §4
[15] = system: Enterobacter cloacae; experiment: Antibacterial activity against Enterobacter cloacae human isolate treated for 24 hrs followed by sub-cultivated for 72 hrs by micro dilution method; type: functional; summary of the method: as §4
[16] = system: Aspergillus niger; experiment: Antifungal activity against Aspergillus niger ATCC 6275 treated for 72 hrs followed by sub-cultivated for 5 days by serial dilution method; type: functional; summary of the method: as §1
[17] = system: Salmonella typhimurium; experiment: Antibacterial activity against Salmonella Typhimurium ATCC 13311 treated for 24 hrs followed by sub-cultivated for 72 hrs by micro dilution method; type: functional, Salmonella enterica subsp. enterica serovar Typhimurium; conditions: Salmonella enterica; summary of the method: as §4
[18] = system: Salmonella typhimurium; experiment: Antibacterial activity against Salmonella Typhimurium ATCC 13311 after 24 hrs by micro dilution method; type: functional, Salmonella enterica subsp. enterica serovar Typhimurium; conditions: Salmonella enterica, ATCC 13311, 24 h; summary of the method: as §3
[19] = system: Aspergillus flavus; experiment: Antifungal activity against Aspergillus flavus ATCC 9643 after 72 hrs by serial dilution method; type: functional; conditions: ATCC 9643, 72 h; summary of the method: as §2
[20] = system: Aspergillus niger; experiment: Antifungal activity against Aspergillus niger ATCC 6275 after 72 hrs by serial dilution method; type: functional; conditions: ATCC 6275, 72 h; summary of the method: as §2
[21] = system: Aspergillus versicolor; experiment: Antifungal activity against Aspergillus versicolor ATCC 11730 treated for 72 hrs followed by sub-cultivated for 5 days by serial dilution method; type: functional; summary of the method: as §1
[22] = system: Micrococcus flavus; experiment: Antibacterial activity against Micrococcus flavus ATCC 10240 treated for 24 hrs followed by sub-cultivated for 72 hrs by micro dilution method; type: functional; summary of the method: as §4
[23] = system: Escherichia coli; experiment: Antibacterial activity against Escherichia coli ATCC 35210 treated for 24 hrs followed by sub-cultivated for 72 hrs by micro dilution method; type: functional; summary of the method: as §4
[24] = system: Fulvia fulva; experiment: Antifungal activity against Fulvia fulva treated for 72 hrs followed by sub-cultivated for 5 days by serial dilution method; type: functional; summary of the method: as §1
[25] = system: Penicillium ochrochloron; experiment: Antifungal activity against Penicillium ochrochloron ATCC 9112 after 72 hrs by serial dilution method; type: functional; conditions: ATCC 9112, 72 h; summary of the method: as §2
[26] = system: Penicillium ochrochloron; experiment: Antifungal activity against Penicillium ochrochloron ATCC 9112 treated for 72 hrs followed by sub-cultivated for 5 days by serial dilution method; type: functional; summary of the method: as §1
[27] = system: Aspergillus versicolor; experiment: Antifungal activity against Aspergillus versicolor ATCC 11730 after 72 hrs by serial dilution method; type: functional; conditions: ATCC 11730, 72 h; summary of the method: as §2
[28] = system: Pseudomonas aeruginosa; experiment: Antibacterial activity against Pseudomonas aeruginosa ATCC 27853 after 24 hrs by micro dilution method; type: functional; conditions: ATCC 27853, 24 h; summary of the method: as §3
[29] = system: Listeria monocytogenes; experiment: Antibacterial activity against Listeria monocytogenes NCTC 7973 after 24 hrs by micro dilution method; type: functional; conditions: NCTC 7973, 24 h; summary of the method: as §3
[30] = system: Trichoderma viride; experiment: Antifungal activity against Trichoderma viride IAM 5061 after 72 hrs by serial dilution method; type: functional; conditions: IAM 5061, 72 h; summary of the method: as §2
[31] = system: Fulvia fulva; experiment: Antifungal activity against Fulvia fulva after 72 hrs by serial dilution method; type: functional; summary of the method: as §2
[32] = system: Bacillus cereus; experiment: Antibacterial activity against Bacillus cereus clinical isolate after 24 hrs by micro dilution method; type: functional; summary of the method: as §3

| MIC [2] | MIC [3] | MIC [5] | MIC [7] | MIC [10] | MIC [11] | MIC [18] | MIC [19] | MIC [20] | SMILES | MFC [1] | MFC [4] | MFC [6] | MFC [8] | MBC [9] | MBC [12] | MBC [13] | MBC [14] | MBC [15] | MFC [16] | MBC [17] | further results |
| --- | --- | --- | --- | --- | --- | --- | --- | --- | --- | --- | --- | --- | --- | --- | --- | --- | --- | --- | --- | --- | --- |
| 140 µM (≈ 52.1 µg/mL) | 270 µM (≈ 101 µg/mL) | 140 µM (≈ 52.1 µg/mL) | 270 µM (≈ 101 µg/mL) | 270 µM (≈ 101 µg/mL) | 270 µM (≈ 101 µg/mL) | 270 µM (≈ 101 µg/mL) | 140 µM (≈ 52.1 µg/mL) | 70 µM (≈ 26.1 µg/mL) | CNc1nnc(Cc2cc(OC)c(OC)cc2S(=O)(=O)N(C)C)s1 | 270 µM (≈ 101 µg/mL) | 270 µM (≈ 101 µg/mL) | 270 µM (≈ 101 µg/mL) | 130 µM (≈ 48.4 µg/mL) | 270 µM (≈ 101 µg/mL) | 540 µM (≈ 201 µg/mL) | 540 µM (≈ 201 µg/mL) | 270 µM (≈ 101 µg/mL) | 270 µM (≈ 101 µg/mL) | 140 µM (≈ 52.1 µg/mL) | 270 µM (≈ 101 µg/mL) | MFC [21]: 540 µM (≈ 201 µg/mL); MBC [22]: 540 µM (≈ 201 µg/mL); MBC [23]: 270 µM (≈ 101 µg/mL); MFC [24]: 70 µM (≈ 26.1 µg/mL); MIC [25]: 140 µM (≈ 52.1 µg/mL); MFC [26]: 270 µM (≈ 101 µg/mL); MIC [27]: 270 µM (≈ 101 µg/mL); MIC [28]: 270 µM (≈ 101 µg/mL); MIC [29]: 270 µM (≈ 101 µg/mL); MIC [30]: 70 µM (≈ 26.1 µg/mL); MIC [31]: 70 µM (≈ 26.1 µg/mL); MIC [32]: 270 µM (≈ 101 µg/mL) |
| 130 µM (≈ 50.2 µg/mL) | 260 µM (≈ 100 µg/mL) | 130 µM (≈ 50.2 µg/mL) | 520 µM (≈ 201 µg/mL) | 520 µM (≈ 201 µg/mL) | 260 µM (≈ 100 µg/mL) | 260 µM (≈ 100 µg/mL) | 130 µM (≈ 50.2 µg/mL) | 130 µM (≈ 50.2 µg/mL) | CCNc1nnc(Cc2cc(OC)c(OC)cc2S(=O)(=O)N(C)C)s1 | 260 µM (≈ 100 µg/mL) | 260 µM (≈ 100 µg/mL) | 260 µM (≈ 100 µg/mL) | 130 µM (≈ 50.2 µg/mL) | 260 µM (≈ 100 µg/mL) | 520 µM (≈ 201 µg/mL) | 520 µM (≈ 201 µg/mL) | 260 µM (≈ 100 µg/mL) | 520 µM (≈ 201 µg/mL) | 260 µM (≈ 100 µg/mL) | 260 µM (≈ 100 µg/mL) | MFC [21]: 520 µM (≈ 201 µg/mL); MBC [22]: 520 µM (≈ 201 µg/mL); MBC [23]: 260 µM (≈ 100 µg/mL); MFC [24]: 70 µM (≈ 27.1 µg/mL); MIC [25]: 130 µM (≈ 50.2 µg/mL); MFC [26]: 260 µM (≈ 100 µg/mL); MIC [27]: 260 µM (≈ 100 µg/mL); MIC [28]: 260 µM (≈ 100 µg/mL); MIC [29]: 520 µM (≈ 201 µg/mL); MIC [30]: 70 µM (≈ 27.1 µg/mL); MIC [31]: 70 µM (≈ 27.1 µg/mL); MIC [32]: 260 µM (≈ 100 µg/mL) |
